Data from the RNAGym collection of RNA variant scans (doi:10.1126/science.aae0568).
Variants at the floor of the assay were thinned out.

B1: tRNA (parent)
chain: GUUCCGUUGGCGUAAUGGUAACGCGUCUCCCUCCUAAGGAGAAGACUGCGGGUUCGAGUCCCGUACGGAACG

Variants of: B1
Assay: yeast fitness relative to wild type (ratio to wild type); higher = fitter; tRNA-Arg(CCU), competitive growth, 37 C, YPD
In short: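 Start and end populations of a pooled competition were compared by 100-nucleotide paired-end sequencing of gene amplicons. The Saccharomyces cerevisiae strains carried tRNA-Arg(CCU) gene variants at the native genomic locus, synthesised with a 3% per-site mutation rate at 69 sites, and competed in YPD at 37°C for 24 hours in six parallel replicates. Darwinian fitness relative to wild type was based on the change in genotype frequencies. Genotypes required ≥ 100 starting reads, and estimates < 0.5 were set to 0.5.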

First: GUUCCGUUAGCGUAAUGGUGACGCGUCUCCCUCCUAAGGAGAAGACUGCGGGUUCGAGACCCGUAGGGAACG
Second: GUUCCGUUAGCGUAAUGGUUACGCGUCUCCCUCCUAAGGAGAAGACUGCGGGUUCGAGUCCCGUACGGAACG
The yeast fitness of the first is lower: ≤ 0.5 for the first, 0.829 for the second.

First: GUUCCGUUAGCGUAAUGGUUAGGCGUCUCCCUCCUAAGGAGAAGACUGCGGGUUCGAGUCCCGUACGGAACG
Second: GUUCCGUUAGCGUAAUGGUUACGCGUCUCCCUCGUAAGGAGUAGACUGCGGGUUCGAGUCCCGUACGCAACG
The yeast fitness of the first is higher: 0.53 for the first, ≤ 0.5 for the second.

Going from GUUCCGUUAGCGUAAUGGUUACGCGUCUCCCUCCUAAGGAGAAGACUGCGGGUUCGAGUCCCGUAUGGAACG to GUUCCGUUAGCGUAAUGGUACAGCGUCUCCCUCCUAAGGAGAAGACUGCGGGUUCGAGUCCCGUAUGGAACG, the yeast fitness falls from 0.529 to ≤ 0.5.

First: GUUCCGUUAGCGUAAUGGUACCGCGUAUCCCUCCUAGGGAGAAGCCUGCGGGUUCGAGUCCCGUACGGAACG
Second: GUUCCGUUAGCGUAAUGGUACCGCCUCUCCCUCCUAAGGAGAAGACUGCGGGUUCGAGUCCCGUACGGAACG
The yeast fitness of the first is lower: ≤ 0.5 for the first, 0.565 for the second.

GUUCCGUUAGCGUAAUGGUACCGCCUCUCCCUCCUAAGGAGAAGACUGCGGGUUCGAGUCCCGAACAGAACG and GUUCCGUUAGCGUAAUGGUAGCGCGUCUCCCUCCUAAGGGGACGACUGCGGGUACGAGUCCCGUACGGAACG cannot be ordered by yeast fitness: ≤ 0.5 for the first, ≤ 0.5 for the second.

GUUCCGUUAGCGUAAUGGUAGCGCGUCUGCAUCGUAAGGAGAAGACUGCGGGUUCGAGUCCCGUACGGAACG and GUUCCGUUAGCGUAAUGGUAGCGCGUCUCCCUACUAAGGAGAAGACUGCGGGUUCGAGUCCUCUACGGACCG cannot be ordered by yeast fitness: ≤ 0.5 for the first, ≤ 0.5 for the second.

GUUCCGUUAGCGUAAUGGUAGCGCGUCUCCCUCCUAAGGAGAAGACUGCGGGUUCGAGUCUCGUUCGGAACG and GUUCCGUUAGCGUAAUGGUAGCGCGUCUCCCGCCUAAGCAGAAGACUGCGGCUUCGAGUCCCGUACGGAACG cannot be ordered by yeast fitness: ≤ 0.5 for the first, ≤ 0.5 for the second.

Compared with GUUCCGUUAGCGUAAUGGUAGCGCGUCUCCCUCCUAAGGAGAAGACUGCGGGUUCGAGACCCGUACGGAACG, GUUCCGUUAGCGUAAUGGUAUCGCGUCUCCCUCCUGAGGCGAAGACUGCGGGUUCGAGUCCCGUACGGAACG is lower in yeast fitness: 0.731 for the first, ≤ 0.5 for the second.

GUUCCGUUAGCGUAAUGGUAUCGGGUCACCCUCCUAAGGAGAAGACUGCGGGUUCGAGUGCCGUACGGACCG and GUUCCGUUAGCGUAAUGGUAUCGCGUCUCCCUCGUAAGAAGAAGACUGCGGGUUUGAGUCGCGUACGGAACG cannot be ordered by yeast fitness: ≤ 0.5 for the first, ≤ 0.5 for the second.

First: GUUCCGUUAGCGUAAUGGUAUCGCGUCUCCCUCCUAAGGAGAAAACUGCGGGUUGGAGUCCCGUACGGAACG
Second: GUUCCGUUAGCGUAAUGGUAUCGCGUCUCCCUCCUAAGGAGAAGACUCCGGGUUAGAGUCCCGUAGCGAACG
The yeast fitness of the first is higher: 0.584 for the first, ≤ 0.5 for the second.

Compared with GUUCCGUUAGCGUAAUGGUAACGCGUCUCCCUCCUCAGGCGAAGCCUGCGGGUUCGAGUCCCGUACGGAACG, GUUCCGUUAGCGUAAUGGUAACGCGUCUCCCUCCUGAGGAGAAGACUGCGGGUUCGAGUCCCGUACCGAACG is higher in yeast fitness: ≤ 0.5 for the first, 0.664 for the second.

Compared with GUUCCGUUAGCGUAAUGGUAACGCGUCUCCCUCCUUAGAAGAAGACUGCGGGUUCGAGUCCCGUACGGAACG, GUUCCGUUAGCGUAAUGGUAACGCGUCUCCCUCCUUAGAAGAAGACUGCGGCUUCGAGUCCCGUACGGAACG is lower in yeast fitness: 0.535 for the first, ≤ 0.5 for the second.

GUUCCGUUAGCGUAAUGGUAACGCGUCUCCCUCCUUAGGAGAAGACUGCGAGUUCGAGUCGCGUACGGAACG and GUUCCGUUAGCGUAAUGGUAACGCGUCUCCCUCCUACGGAGAAGUCUGCGGGUUCGAGUCCCGUACGGAACG cannot be ordered by yeast fitness: ≤ 0.5 for the first, ≤ 0.5 for the second.

Compared with GUUCCGUUAGCGUAAUGGUAACGCGUCUCCCUCCUACGGAGAAGACUGCGGGUUCGAGUCCCGUCCGGAACG, GUUCCGUUAGCGUAAUGGUAACGCGUCUCCCUCCUACGGAGAAGACUGCGGGUUCGAGUCCGGUACGGAACG is lower in yeast fitness: 0.56 for the first, ≤ 0.5 for the second.

First: GUUCCGUUAGCGUAAUGGUAACGCGUCUCCCUCCUAGGGAGAAGACUGCGGGUUCGAGUCCCGUACGGAACG
Second: GUUCCGUUAGCGUAAUGGUAACGCGUCUCCCUCCUAGGGAGAAGACUGCGGGUUCGUGUCCCGUAUGGAACG
The yeast fitness of the first is higher: 0.795 for the first, ≤ 0.5 for the second.

Compared with GUUCCGUUAGCGUAAUGGUAACGCGUCUCCCUCCUAAGGCGAAGACUGCGGGUUCGAGUCCCGUACGGUACG, GUUCCGUUAGCGUAAUGGUAACGCGUCUCCCUCCUAAGGCGAAGACUGCGGGUUCGAGUCCCGUACGGAUCG is higher in yeast fitness: 0.722 for the first, 0.74 for the second.

First: GUUCCGUUAGCGUAAUGGUAACGCGUCUCCCUCCUAAGGCGAAGACUGUGGGUUCGAGUCCCGUACGGAACG
Second: GUUCCGUUAGCGUAAUGGUAACGCGUCUCCCUCCUAAGGCGAAGACUGCGGGUUCGAGUCCCGUACGAAACG
The yeast fitness of the first is higher: 0.713 for the first, ≤ 0.5 for the second.

Going from GUUCCGUUAGCGUAAUGGUAACGCGUCUCCCUCCUAAGGUGAAGACUGCGGGUUCGAGUCCCGUACGGAACG to GUUCCGUUAGCGUAAUGGUAACGCGUCUCCCUCCUAAGGUGAAGACUGCGGGUUCGAGUCCCGUUCGGAACG, the yeast fitness falls from 1.06 to 0.718.

GUUCCGUUAGCGUAAUGGUAACGCGUCUCCCUCCUAAGGUGAAGACUGCGGGUUCGAGUCCGGUACGGAACG gave a yeast fitness of 0.593.
